From the EternaBench riboswitch data

System: MS2 coat protein
Experiment: apparent Kd, MS2 coat protein; higher = weaker binding; RNA-MaP array; FMN 200 µM where present
In short: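 Stalled E. coli RNA polymerase transcribed each design on Illumina sequencing-chip clusters. The clusters were titrated with SNAP-549-labelled MS2 coat protein, starting at 0.7 or 1.5 nM and doubling up to 3 µM, first without ligand and then with constant ligand, in 100 mM Tris-HCl pH 7.5, 80 mM KCl, 4 mM MgCl2, BSA, DTT, yeast tRNA and Tween-20. Green signal was normalised to red-channel RNA signal and to the control-cluster median Fmax. The apparent Kd is the median of filtered binding-curve fits made for each cluster.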

[1] = designed as: ON switch for flavin mononucleotide, no ligand
[2] = ligand present: flavin mononucleotide, designed as: ON switch for flavin mononucleotide
[3] = designed as: OFF switch for flavin mononucleotide, no ligand
[4] = ligand present: flavin mononucleotide, designed as: OFF switch for flavin mononucleotide

| Sequence | apparent Kd [1] [nM] | apparent Kd [2] [nM] | apparent Kd [3] [nM] | apparent Kd [4] [nM] |
| --- | --- | --- | --- | --- |
| UGGUCGGAGACAGGAUAUGUGACUGCAUAGUGCACAGAAGGGUCUACAUGAGGAUCACCCAUGUCACCGACCACCAAACAACAA | 626 | 55.2 | – | – |
| CACUCGUGUCUAGGAUAUGAGUGACAAGCGCGAGAUUUUCUCGGCGCUAGCUCAGAAGGAGACAUGAGGAUCACCCAUGUAAGG | – | – | 162 | 12 |
| UGGUACUAGGGAGGAUAUGGGAAGAGACAUGAGGAUCACCCAUGUUUAAGAAUGCCGAGAGGCAACUAGAAGGCCCUAGUACCU | 38.8 | 7.42 | – | – |
| GUCGUGUGAGGAUAUGAUUUUUAGGCGGGAUUGCGACUGCUUCAGAAGGCACAUGAGGAUCACCCAUGUAUGAA | – | – | 11.3 | 38.8 |
| AUAUAUAGUGUGAGGAUAUGCUGGUCCUUGGAUCAGCAGAAGGCACAUGAGGAUCACCCAUGUAGUUAAAUAUA | – | – | 36 | 107 |
| UGCGACCUAGGAUAUACAUGAGGAUCACCCAUGUGAUUCGGUGGCGCGAUCCUUGAAAGUAGAAGGAGGAGCAA | – | – | 40.1 | 35.3 |
| ACCAUUUACUAAUUGUCUAUACAUGAGGAUCACCCAUGUUAUGAGGAUAUCAUCGUGAAACACGAUGAGAAGGCAUAGCAUUCG | – | – | 64.5 | 213 |
| GCCGAUUAAGUGAGGAUAUACCUAUGGAUACAUAGGUAGAAGGCACAUGAGGAUCACCCAUGUUCCUCAUCGGC | – | – | 16.8 | 132 |
| GUACUGUAGUGAGGAUAUACGAGAUCGAUAGAUCGGCGAUCCAAUUAUACAUGAGGAUCACCCAUGUAGAAGGCACUUCAGUAC | – | – | 8.75 | 55.8 |
| CAUACACAUGAGGAUCACCCAUGUGAGGAUAUGCGUACGUUGUCCGUAGGCGACGUGCGCAGAAGGCGCGUGUU | – | – | 56.9 | 48.3 |
| GGGUACAUCGGAGGAUAUCAUGUAAAUACAUGAGGAUCACCCAUGUCGAUGGAGACAUCGGAGAUUGAGAAGGGCGAUGUACCG | 647 | 75.8 | – | – |
| UAGAUGGGAGGAUAUACGUAGAUGCAGGUUCGUGUGGUGCUACAUGAGGAUCACCCAUGUAGAAGGCCCGUCUU | – | – | 14.8 | 48.9 |
| AAUUAUUGAUGAGGAUAUUGUGGUGAAACACGACGAGAAGGCAUAUGUCACAUGAGGAUCACCCAUGUGAGCCUUGUGCAUAUA | – | – | 19.9 | 18.9 |
| GGAUAUAUACAGGAGGAUAUGAGAACAAAGACAUGAGGAUCACCCAUGUACAAAAGGUGGAACAAUCAGAAGGUCUAAACAACAAA | 78.3 | 69 | – | – |
| AAGAGCGAUUCUCCCUUCCUACAUGAGGAUCACCCAUGUACGAGAAGGCGCCGUUUAUACAACGGUGAGGAUAUCGUGCGUUAC | – | – | 4.49 | 4.7 |
| UUUUUAUUUGCAGGAUAUUGUUUUUUAUUACUUCAAGAAGGGCAUUACAUGAGGAUCACCCAUGUCAUCCUAUGGUUUACUAGU | – | – | 10.6 | 10.4 |
| AAGACGUGGGAAGGAUAUCUGGAAUAUCGGUCGAGAGAAGGUCCCUCGACAUGAGGAUCACCCAUGUAACACGGUCUACCGUGG | 472 | 280 | – | – |
| UUGUUAGGGAGAGGAUAUUGACAUGAGGAUCACCCAUGUAUUUGGGAGUGUUUACUGAAUUCUCACGAGAAGGCUUACGAAUUU | – | – | 550 | 471 |
| AACAGUAGAGGAUAUACAUGAGGAUCACCCAUGUGAUAAUUACGUGGCGUACCACGAAGUAGAAGGCUACUGGA | – | – | 65.6 | 316 |
| AUGCUAGUGUGAGGAUAUACAUGAGGAUCACCCAUGUGUCCGAAGUACCGGACAUGAGGUACGUCGUAGAAGGUACAUUAGCAU | – | – | 21 | 102 |
| UUUCGGCUCGAGAAGGUCUAUCGACAUGAGGAUCACCCAUGUUGCCAUGGAAGGAUAUCGAAGGCAGCACGGGAAAUAGUCCGG | 185 | 53.3 | – | – |
| GAUGCACAUGAGAAGGCGAUCAUGAAACAUGAUCGAGGAUAUCAUGUAAACAUGAGGAUCACCCAUGUAUGGGAAAAGUGCAUC | 119 | 12.1 | – | – |
| ACUUGACAUGAGGAUCACCCAUGUCAGGAUAUAGUAGGACAAAUAAAUAAAAGUUCUACUAGAAGGGACGUGGG | – | – | 21.6 | 22.4 |
| AUACUUAAUGAAGGAUAUCUUAGCAUAAACCUGAGAGAAGGUCAUUAUUACAUGAGGAUCACCCAUGUUGUAGUUAAUGGGUAA | – | – | 199 | 254 |
| CAAAGACAAGCAGGAUAUCACAUGAGGAUCACCCAUGUCGGGAUCACCUGAGAGUGUUUAUUAAGUGAGAAGGGCUAGAUCACC | – | – | 17.6 | 31.2 |
| AGGAAGUUAGGAUAUGCUGCUCGUCACUUGCGUGAUGAGUAGCAGAAGGAACAUGAGGAUCACCCAUGUAAAGA | – | – | 30.8 | 27.2 |
| GGAAUGUCGGGAGGAUAUCCAAAUGUAUACAUAGGAGAAGGCCCGCACAUGAGGAUCACCCAUGUAAUAACGCGUGGCAUCUAC | – | – | 81.3 | 169 |
| GACAUUGGCAAGAAGGCAAACAUGAGGAUCACCCAUGUUCUGUAUGUAUUUUGAGGAUAUUGCCAAUGUAUGUGGAUCACCCAA | – | – | 8.91 | 10.1 |

| Sequence | apparent Kd [1] [nM] | apparent Kd [2] [nM] | apparent Kd [3] [nM] | apparent Kd [4] [nM] |
| --- | --- | --- | --- | --- |
| CUGAAGAUAUCAGGAUAUCUAUUUCCUACAUGAGGAUCACCCAUGUAGGUGAUCAGCCGAGUAAAGGAGAAGGGAUAUCUUUAG | 27.1 | 10.1 | – | – |
| GCCGUGUUAGGAUAUUAAAGACCUGCGCCAAACGCAGGAAGUAAGAAGGAACAUGAGGAUCACCCAUGUGUCCG | – | – | 17.2 | 14.5 |
| GCGUUGAACGAGAAGGCCAAUACAUGAGGAUCACCCAUGUAGUGAAGUAUUGGAGGAUAUCGAUCGGCGUCUCAUGAGCAACGC | – | – | 7.49 | 19.6 |
| GGUAGAGACGUUAACAUGAGGAUCACCCAUGUCGAAGGAGAUGAGGAUAUCGUAUACGAUGUAUAUGAGAAGGCAUGGUCUGCC | 24.4 | 11.7 | – | – |
| GCUGCGUAUGAGAAGGCGAUCAUGAAACAUGAUCGAGGAUAUCAUGUUUACAUGAGGAUCACCCAUGUAUGGGUAUAAUGCAGC | 335 | 18.1 | – | – |
| AAGCUGACAAUAAAUAACUCAAAUACAUGAGGAUCACCCAUGUAGGAUAUGCAGUGGAAUACACUGCAGAAGGACAUAGUCAGC | – | – | 13.6 | 21.9 |
| GCUCUAUGCGAGAAGGCGUGAAACAUGAGGAUCACCCAUGUCAGAGAUAUGAGGAUAUUGCAUAGAGCAAAAGACGGAAACGUC | 12.2 | 5.02 | – | – |
| GAAUAGGCAGGAUAUACAUGAGGAUCACCCAUGUGCUUGCGAUAGGCACGUGAACAACGUAGAAGGGCCUUAAC | – | – | 33.2 | 149 |
| CGCUAAGAUGGGUCUAAUGGACCACAGGAUAUGCUUGUACAUGAGGAUCACCCAUGUAAUAUUGUGCAGAAGGGUGGAUUUGCG | 18.9 | 7.03 | – | – |
| UGGGAGUCAGGAUAUACGAACAUGUCGCCAGAUGUCAAGGUACAUGAGGAUCACCCAUGUAGAAGGGACUAGAA | – | – | 39.4 | 42.1 |
| UGGUAAUAGGGAGGAUAUGGGAAGAUACAUGAGGAUCACCCAUGUUUAAGAAUGCCGAGAGGCAACUAGAAGGCCCUAGUACCU | 468 | 19.6 | – | – |
| GUCACACACUGCUCCGUGUCUGACAUGAGGAUCACCCAUGUGAGAAGGUAGCGUCGAAGCAACGUUAAGGAUAUCACGUGCAGU | – | – | 6.68 | 8.39 |
| GGAUUUCCUGAGGAUAUUGCAUCACCUGAUUUAUAAGAAGGCAGAACAUGAGGAUCACCCAUGUGGGUAUUCGG | – | – | 27.6 | 37.4 |
| ACAUGAGGAUCACCCAUGUAGAAUGAAGAAGGUACUAUAUAGAUAUACACCCUAUGUCUAUAUAGUAAGGAUAUUCUAAUAAUU | 6.45 | 6.35 | – | – |
| GCACAUGAGGAUCACCCAUGUCGGGAGGAUAUCUAGGCUGGGCGAUGCUAGGGCGGCCUUUGCUUAGAGAAGGCCCAUAAAAUC | 69.1 | 32.4 | – | – |
| GUCAGCUCGUGAGGAUAUACAUGUGCUGGAUACAGCACUAAUUAAAUCACAUGAGGAUCACCCAUGUAGAAGGCACGAGCUGAU | – | – | 16.7 | 24.8 |
| UGUUGUAUUACAGGAUAUCUAUUGUUUUUUUUUAGAGAAGGGUAUUCACAUGAGGAUCACCCAUGUAUAUACGAGGAAGUUGUG | 60.7 | 71.3 | – | – |
| AUUUUGUCAGGAUAUGAUUAGUAGGAUGAGAGUGCUACUACUUAGAAGGGACAUGAGGAUCACCCAUGUAUUCC | – | – | 16.8 | 20 |
| UACUACGCAGGAUAUACAUGAGGAUCACCCAUGUGUCUGCGAUAGGCACGUGAUAUCCGUAGAAGGGUGUAGAU | – | – | 30.4 | 79.5 |
| CCGGAAACGGGUAGCCUGACAUGAGGAUCACCCAUGUAAUACGAGGAUAUGGAUCCUAAUUGGAUCCAGAAGGUGUCAGGCUAC | 862 | 682 | – | – |
| AAACAGCUAGGAUAUACCCUCCGUGAGACUCCCAAAUCGAAACAUGAGGAUCACCCAUGUAGAAGGAGCUGACG | – | – | 13.4 | 12.2 |
| AUCAGCUUGUCAGGAUAUGCGUGUCAACGAAAGUUGACAAUCUUAAUAACAUGAGGAUCACCCAUGUAGAAGGGACGAGCUGAU | – | – | 17.1 | 17.9 |
| UCUCACUCAGGAUAUGAUGCGCAUGACAUGAGGAUCACCCAUGUGUGCAUGCCCUUUGCUUCAGAAGGGAGUGAGA | – | – | 19 | 21.6 |
| UGGUACUAGGGAGGAUAUGGGAAGAUACAUGAGGAUCACCCAUGUUUAAGAAUGCCGAGAGGCAACUAGAAGGCCCAAGUACCU | 425 | 18.6 | – | – |
| GUAGAGGAUUGAGGAUAUGCAGAGAGAUCAUGCGCGUCGCGCACAUGAGGAUCACCCAUGUAAGAGCAGAAGGUAACUAUGGAC | – | – | 79.9 | 49.3 |
| UUAUUUUUACAGAAGGUUUAAUAAUAUAUAUGAGAAGGAUAUGUAACAUGAGGAUCACCCAUGUUUCACCCAUAUGAGGAUCAU | – | – | 8.2 | 7.27 |
| GGUACCUUUACAGGAUAUGCUAGCCUUUGGUUAGCAGAAGGGUGAUACAUGAGGAUCACCCAUGUGGUGCCAGGGCGUGAGCCC | 79.2 | 447 | – | – |
